Values belong to the molecule of their own block, whether it stands above or below them. The source made the active and inactive calls. The calls are words filed in the database; no cut-off is given here.
Assays:
[1] = target: T1, Catechol O-methyltransferase (Homo sapiens, UniProt P21964); assay: Substrate activity at COMT (unknown origin) assessed as N-(4-Hydroxy-3-methoxyphenethyl)octanamide formation in presence of cofactor SAM at 180 mins by HPLC analysis; format: ADME; conditions: 3 h
T1 sequence (P21964 whole entry): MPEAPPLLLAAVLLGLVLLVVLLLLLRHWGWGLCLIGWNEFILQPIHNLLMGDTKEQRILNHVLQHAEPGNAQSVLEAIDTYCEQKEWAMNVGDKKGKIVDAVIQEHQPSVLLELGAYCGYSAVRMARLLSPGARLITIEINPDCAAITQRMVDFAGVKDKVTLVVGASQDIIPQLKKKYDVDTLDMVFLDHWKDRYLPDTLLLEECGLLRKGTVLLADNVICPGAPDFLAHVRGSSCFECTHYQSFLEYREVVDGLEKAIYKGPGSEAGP
In short: (§1)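 COMT reaction for lipophilic substrates: Tris buffer pH 8.0 with MgCl2 and dithiothreitol, 10 µL Tween20, 300 nmol SAM, 300 nmol substrate (from 100 mM ethanol stock), 75 units COMT in 1% BSA, 37 °C for 2–4 h. Cooled on ice, centrifuged, CHCl3-extracted, residue in 1:1 MeCN/water analysed by HPLC against methylated references.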

[2] = system: HUVEC; assay: Antiinflammatory activity in HUVEC assessed as inhibition of TNFalpha-stimulated VCAM1 expression at higher concentration measured after overnight incubation by Western blot analysis; format: functional, cell-based; conditions: Homo sapiens
In short: (§2)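 Primary HUVEC (from fresh umbilical cord, endothelial growth medium with 2% FBS, used at 80–90% confluence) treated with compound; VCAM-1 read-out under TNFα stimulation. Lysates in Triton/deoxycholate buffer; 15 µg protein resolved on 10% SDS-PAGE, semidry-blotted to PVDF, probed overnight at 4 °C for VCAM-1 or HO-1, visualized by ECL. Blots stripped and reprobed for β-actin as loading control.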

[3] = target: T2, Nuclear factor erythroid 2-related factor 2 (Homo sapiens) (UniProt Q16236); assay: Activation of NRF2 in HUVEC assessed as induction of HO1 expression at higher concentration measured after overnight incubation by Western blot analysis; format: tissue-based; conditions: filed as activator; in short: as §2
T2 sequence (whole entry): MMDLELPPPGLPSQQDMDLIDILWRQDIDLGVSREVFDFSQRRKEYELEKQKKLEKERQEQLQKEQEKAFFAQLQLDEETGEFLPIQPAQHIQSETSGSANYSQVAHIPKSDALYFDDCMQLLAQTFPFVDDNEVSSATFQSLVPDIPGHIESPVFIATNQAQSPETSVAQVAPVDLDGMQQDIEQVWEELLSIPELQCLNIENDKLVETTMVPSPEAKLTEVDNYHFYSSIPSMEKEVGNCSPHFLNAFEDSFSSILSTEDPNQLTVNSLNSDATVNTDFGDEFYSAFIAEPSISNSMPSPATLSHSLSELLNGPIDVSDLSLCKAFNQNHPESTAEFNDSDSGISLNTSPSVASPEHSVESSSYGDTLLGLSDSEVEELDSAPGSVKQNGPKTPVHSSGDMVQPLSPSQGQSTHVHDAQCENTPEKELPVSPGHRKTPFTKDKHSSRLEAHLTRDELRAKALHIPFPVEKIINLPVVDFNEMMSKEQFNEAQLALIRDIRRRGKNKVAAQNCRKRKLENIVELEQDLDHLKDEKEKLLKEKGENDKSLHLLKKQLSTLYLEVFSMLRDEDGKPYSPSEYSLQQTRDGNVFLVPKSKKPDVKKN

[4] = Redox activity of compound assessed as quenching of luminescence by horseradish peroxidase coupled luminol assay; format: physicochemical
In short: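 Peroxidase-luminol chemiluminescence: serial dilutions in water added to mix of 2.5 mM luminol, 0.9 mM p-coumaric acid and H2O2, with HRP; quenching read immediately on a plate reader. Expressed relative to compound-free control; at least three independent measurements per concentration; EC50 from concentration–response; ANOVA with LSD post-hoc.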

[5] = target: Transient receptor potential cation channel subfamily V member 1 (Rattus norvegicus) (UniProt O35433); assay: (§3) Activation of rat TRPV1 transfected in HEK293 cells assessed as increase in calcium influx in presence of capsaicin by FURA-2-AM dye based fluorescence assay; format: cell-based; conditions: filed as activator
Chain of Transient receptor potential cation channel subfamily V member 1 (Rattus norvegicus) (O35433 whole entry): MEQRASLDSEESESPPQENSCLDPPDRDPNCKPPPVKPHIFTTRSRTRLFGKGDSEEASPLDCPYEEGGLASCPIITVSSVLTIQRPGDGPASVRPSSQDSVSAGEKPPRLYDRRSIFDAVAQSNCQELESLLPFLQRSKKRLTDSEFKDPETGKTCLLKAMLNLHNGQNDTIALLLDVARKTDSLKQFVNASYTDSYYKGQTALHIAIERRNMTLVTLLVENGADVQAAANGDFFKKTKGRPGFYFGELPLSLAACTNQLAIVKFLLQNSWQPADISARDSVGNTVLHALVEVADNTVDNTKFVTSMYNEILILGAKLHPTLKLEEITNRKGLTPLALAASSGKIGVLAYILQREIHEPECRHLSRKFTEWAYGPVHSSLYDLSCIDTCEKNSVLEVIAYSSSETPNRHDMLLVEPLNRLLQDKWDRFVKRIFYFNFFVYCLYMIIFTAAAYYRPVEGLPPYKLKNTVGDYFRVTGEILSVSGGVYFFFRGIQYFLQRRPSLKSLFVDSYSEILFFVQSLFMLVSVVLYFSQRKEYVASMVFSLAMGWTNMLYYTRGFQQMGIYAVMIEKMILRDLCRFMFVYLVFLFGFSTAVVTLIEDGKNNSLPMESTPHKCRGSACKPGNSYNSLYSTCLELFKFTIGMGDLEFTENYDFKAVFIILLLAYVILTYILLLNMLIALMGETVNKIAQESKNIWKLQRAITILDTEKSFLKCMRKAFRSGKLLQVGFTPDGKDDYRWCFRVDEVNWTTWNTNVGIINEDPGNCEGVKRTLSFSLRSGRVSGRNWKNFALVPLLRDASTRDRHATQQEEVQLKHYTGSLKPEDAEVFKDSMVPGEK
In short: (§4)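 HEK293 transiently transfected with rat TRPV1, imaged 48 h later in HEPES-buffered extracellular solution (1.8 mM CaCl2) after 1 µM FURA-2AM loading. 340/380 nm excitation ratio at 510 nm, sampled at 0.5 Hz. Compound applied at several concentrations, then 10 µM capsaicin after washout to mark transfected cells. Peak minus baseline; each coverslip one experiment, n = 3–13; two-way ANOVA.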

[6] = target: Transient receptor potential cation channel subfamily V member 1 (Rattus norvegicus, UniProt O35433); assay: as §3; format: cell-based; in short: as §4
Chain of Transient receptor potential cation channel subfamily V member 1 (O35433 whole entry): as above

[7] = system: HUVEC; assay: Protection against cold inflicted injury in HUVEC assessed as 25 to 100 uM pretreated for 2 hrs followed by washout and subsequent incubation for 20 hrs at 4 degC by LDH assay; format: functional, cell-based; conditions: Homo sapiens, dose 25-100 µM
[8] = target: T1, Catechol O-methyltransferase; assay: Substrate activity at COMT (unknown origin) assessed as N-(2-Fluoro-4,5-dimethoxyphenethyl)octanamide formation in presence of cofactor SAM at 180 mins by HPLC analysis; format: ADME; conditions: 3 h; in short: as §1
[9] = system: HUVEC; assay: Antiinflammatory activity in HUVEC assessed as inhibition of TNFalpha-stimulated VCAM1 expression at lower concentration measured after overnight incubation by Western blot analysis; format: functional, cell-based; conditions: Homo sapiens; in short: as §2
[10] = target: T2, Nuclear factor erythroid 2-related factor 2 (Homo sapiens); assay: Activation of NRF2 in HUVEC assessed as induction of HO1 expression at lower concentration measured after overnight incubation by Western blot analysis; format: tissue-based; in short: as §2
[11] = Drug distribution in Lewis rat bone assessed as standard uptake value at 4.8 to 13.2 MBq measured after 120 mins; format: ADME, tissue-based, Bone element; conditions: in vivo, 2 h, dose 4.8-13.2 MBq
[12] = Drug distribution in Lewis rat bladder assessed as standard uptake value at 4.8 to 13.2 MBq measured after 120 mins; format: ADME, tissue-based, Urinary bladder; conditions: in vivo, 2 h, dose 4.8-13.2 MBq
[13] = Drug accumulation in Lewis rat bone at 4.8 to 13.2 MBq measured after 60 mins by PET imaging analysis; format: ADME, tissue-based, Bone element; conditions: in vivo, 1 h, dose 4.8-13.2 MBq
[14] = Drug distribution in Lewis rat liver assessed as standard uptake value at 4.8 to 13.2 MBq measured at 8 min by PET imaging analysis; format: ADME, tissue-based; conditions: in vivo, dose 4.8-13.2 MBq
[15] = Drug distribution in Lewis rat bladder at 4.8 to 13.2 MBq measured within 30 mins by PET imaging; format: ADME, tissue-based, Urinary bladder; conditions: in vivo, 0.5 h, dose 4.8-13.2 MBq
[16] = Drug distribution in Lewis rat kidney assessed as standard uptake value at 4.8 to 13.2 MBq observed between 5 to 10 mins by PET imaging analysis; format: ADME, tissue-based; conditions: in vivo, dose lower 4.8 MBq, time lower 5 min, dose upper 13.2 MBq, time upper 10 min
[17] = Drug uptake in human HUVEC lysate extracts assessed as retention time incubated for 120 mins by HPLC analysis; format: ADME, subcellular; conditions: 2 h
In short: (§5)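 HUVEC incubated with ~450 kBq 18F tracer per well in 1 mL medium at 37 °C, normal atmosphere, for up to 120 min. Supernatant collected, cells washed 3× with PBS, lysed and scraped for gamma counting; associated activity expressed as % of applied dose. Lysate extracts analysed by radio-HPLC; three independent experiments, mean ± SD.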

[18] = Drug transport in HUVEC assessed as cell association incubated for 120 mins by HPLC analysis; format: ADME, tissue-based; conditions: human, 2 h, in the assay text read “by gamma counting” for “by HPLC analysis”; in short: as §5
[19] = Metabolic stability of compound in rat plasma assessed as compound recovery rate measured after 120 mins by radio-HPLC analysis; format: ADME, cell-free; conditions: read-out: Drug recovery
In short: (§6)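 18F tracer in PBS/3% EtOH (100 µL) shaken with rat plasma (200 µL) at 37 °C for 120 min. Samples at 30, 60, 120 min deproteinized with equal volume acetonitrile at 0 °C; supernatant analysed by radio-TLC and radio-HPLC for radiochemical purity and recovery.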

[20] = Metabolic stability of compound in rat plasma assessed as radiochemical purity measured after 120 mins by radio-HPLC analysis; format: ADME, cell-free; conditions: read-out: Stabilty; in short: as §6
[21] = Lipophilicity, log D of compound in n-octanol and phosphate buffered saline at pH 7.5 by shake flask method; format: physicochemical
In short: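 Shake-flask partition of the 18F tracer between n-octanol and PBS at pH 7.5, following OECD guideline; n = 3.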

Drug metabolism [1]: Metabolite_Detected
Activity [3]: Active
EC50 [4]: 12.1 µM
Activity [5]: Dose-dependent effect
EC50 [6]: 7.1 µM
Structure (SMILES): CCCCCCCC(=O)NCCc1ccc(O)c(O)c1
Activity [2]: Active
Activity [7]: Active

Drug metabolism [8]: Metabolite_Detected
Activity [10]: inactive
Activity [3]: Active
EC50 [4]: 32.6 µM
Activity [5]: Dose-dependent effect
EC50 [6]: 45.9 µM
Structure (SMILES): CCCCCCCC(=O)NCCc1cc(O)c(O)cc1F
Activity [2]: Active
Activity [9]: inactive
Activity [7]: Active

SUV [11]: 9.8 g/mL
SUV [12]: 38.5 g/mL
Drug uptake [13]: Active
SUV [14]: 21 g/mL
Drug uptake [15]: Active
SUV [16]: 8 g/mL
Retention_time [17]: 4.07 min
Drug transport [18]: 0.14 %ID
remaining at 2 h [19]: 77%
remaining at 2 h [20]: ≥ 98%
logD [21]: 3.35
Structure (SMILES): CCCCCCCC(=O)NCCc1cc(O)c(O)cc1[18F]

From ChEMBL document CHEMBL4715787, “Radiofluorinated N-Octanoyl Dopamine ([F]F-NOD) as a Tool To Study Tissue Distribution and Elimination of NOD in Vitro and in Vivo” (J Med Chem, 2016)
